Screens: PubChem, several laboratories
Sampled rows, rich in hits. Any-hit rate of the full collection: about 2.3%.
HNF4A DNA FP = change in binding of human HNF4 alpha to DNA | AID 1224865 | 360,000 compounds, 0.3% hits | activity change, % at 10 µM | P41235 | HNF4a-FITC DNA binding, fluorescence polarization, 1 h; in the data active = activity change above about 30%, passing the limit was not always enough
Target sequence (P41235 whole entry, looked up): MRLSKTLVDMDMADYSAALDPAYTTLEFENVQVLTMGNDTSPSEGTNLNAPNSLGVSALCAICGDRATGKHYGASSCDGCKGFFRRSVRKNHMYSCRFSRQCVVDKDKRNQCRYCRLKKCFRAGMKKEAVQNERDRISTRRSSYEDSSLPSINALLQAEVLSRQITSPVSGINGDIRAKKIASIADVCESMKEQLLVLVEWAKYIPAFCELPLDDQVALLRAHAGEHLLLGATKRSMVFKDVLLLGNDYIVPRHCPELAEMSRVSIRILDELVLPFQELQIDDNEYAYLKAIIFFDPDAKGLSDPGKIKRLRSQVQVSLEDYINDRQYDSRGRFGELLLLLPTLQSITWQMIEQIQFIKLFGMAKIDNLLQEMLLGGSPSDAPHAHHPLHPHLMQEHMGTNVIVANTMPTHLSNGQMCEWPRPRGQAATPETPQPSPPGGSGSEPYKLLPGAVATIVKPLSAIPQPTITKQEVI
Rpn11 block = blocks the human proteasome subunit Rpn11; 360,000 compounds, 0.59% hits; inhibition, % at 20 µM; O00487; human 26S proteasome, Ub4-pepOG fluorescence polarization; 20S core pre-blocked with epoxomicin;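 active = inhibition at 20 µM, scaled to each plate's controls, above about 33%, limit read from the data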
Myeloid diff 2 = compounds promoting myeloid differentiation; ER-HoxA9 myeloid progenitors, lysozyme-GFP differentiation, flow cytometry; calls only at 10 µM; 360,000 compounds, 1% hits;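 active = normalized GFP-positive differentiation at or above the plate's own cutoff, the solvent-only control mean plus 3 SD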;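 note: cells exposed to compound for four days before flow analysis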
CSN deneddyl inh = blocks human CSN-mediated cullin deneddylation. Q92905. Purified CSN, SCF-Nedd8-OG deneddylation, fluorescence polarization. inhibition, % at 12.5 µM. 360,000 compounds, 0.38% hits. AID 651999;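 active = pattern-corrected inhibition above about 35%, with an unprinted fluorescence ratio check between 0.5 and 1.5, limit read from the data, passing the limit was not always enough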;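 note: 0% = enzyme with substrate and 100% = substrate without enzyme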
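Detection – fluorescence polarization · System – HEK293T-derived human Csn5 enzyme · Controls – substrate-only high control, full reaction low control · Timing – 90 min, room temperature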
TPT1 inh = C. albicans TPT1 enzyme inhibition; recombinant caTPT1, FP RNA substrate dephosphorylation; AID 1962; inhibition, % at 5 µM; 300,000 compounds, 0.81% hits;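 active = inhibition above the mean of all tested compounds plus 3 SD, set per screening campaign, cut at about 24% in these data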;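 note: plate controls were DMSO alone for no effect and ferristatin control at 100 nM for full effect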
TPT1 inh confirm = TPT1 (C. albicans) inhibition, confirmation. shares compounds with TPT1 inh. recombinant caTPT1, fluorescence polarization, RNase T1 coupled. inhibition, % at 5 µM. 2,400 compounds, 74% hits. AID 2149;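 active = inhibition above the primary screen limit, the mean inhibition of all tested compounds plus 3 SD, cut at about 25% in these data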
RNase T1 inh = counter-screen for TPT1 inhibitors: inhibitors of Aspergillus oryzae RNase T1 | RNase T1 cleavage, fluorescence polarization, 1536-well | shares compounds with TPT1 inh | inhibition, % at 5 µM | 2,400 compounds, 83% hits;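 active = inhibition above the solvent-only control well mean plus 3 SD, limit set per screening run, cut at about 23% in these data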;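 note: plate controls were DMSO wells with enzyme for no effect and wells without RNase T1 for full effect; inhibitors block cleavage so intact labeled substrate keeps polarization high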
Target sequence (P00651 whole entry, looked up): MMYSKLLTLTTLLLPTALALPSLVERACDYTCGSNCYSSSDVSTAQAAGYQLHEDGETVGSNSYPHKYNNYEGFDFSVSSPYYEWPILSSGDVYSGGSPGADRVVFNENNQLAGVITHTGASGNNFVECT
Rpn11 confirm = Rpn11 inhibition confirmation, single concentration | purified human 26S proteasome, Ub4-pepOG fluorescence polarization; proteasome pretreated with epoxomicin | AID 602318 | 1,900 compounds, 29% hits | shares compounds with Rpn11 block | inhibition, % at 20 µM
MMP-2 inh = blocks human MMP-2, flagging nonselective RPN11 hits | inhibition, % at 20 µM | recombinant MMP-2, FRET peptide cleavage fluorescence | shares compounds with Rpn11 block | 1,900 compounds, 4% hits;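 note: human MMP-2 activated beforehand with APMA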
Thrombin inh = counter-screen for RPN11 inhibitors: inhibition of bovine thrombin; inhibition, % at 20 µM; 1,900 compounds, 13% hits; shares compounds with Rpn11 block; bovine thrombin cleavage of Ub4-pepOG, fluorescence polarization;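 active = mean inhibition at least 40% at 20 µM, or signal 3 deviations below plate average, so some actives read negative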;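 note: plate controls were thrombin with DMSO for no effect and buffer wells lacking thrombin for full effect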
Myeloid diff CP1 = promotes myeloid progenitor differentiation | AID 651706 | ER-HoxA9 myeloid progenitors, GFP/Mac1 double-positive flow | 2,300 compounds, 2% hits | calls only | shares compounds with Myeloid diff 2;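 active = share of green or green-and-red cells above 9 and 9% in run 1 or 4 and 3% in run 2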
GFP autofluor = compound fluorescence in myeloid differentiation counter-screen | ER-HoxA9 myeloid progenitors, no estrogen, GFP autofluorescence flow cytometry; vehicle wells 0%, positive control 100% | fluorescence response, % (no concentration beside the values) | shares compounds with Myeloid diff 2 | 2,300 compounds, 7.4% hits;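 active = over 5% cells positive for green fluorescent reporter, or over 2% positive for both it and APC stain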;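 note: range taken on the double positive population between DMSO and positive control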
* = called active by the depositor; i = inactive; / = no result given; + = active, no number. Cut-off read from the data, not from the text of the source, unless noted: active = inhibition above about 40%; inactive = the rest.

SMILES	HNF4A DNA FP	Rpn11 block	Myeloid diff 2	CSN deneddyl inh	TPT1 inh	TPT1 inh confirm	RNase T1 inh	Rpn11 confirm	MMP-2 inh	Thrombin inh	others
CCOP(=O)(OCC)C(NC(=O)c1ccc(Cl)cc1)=C(Cl)Cl	-0.8	-1.7	i	-0.2	49.3*	-0.2	4.9	/	/	/
CCn1c(O)c(C=Nc2ccc(S(N)(=O)=O)cc2)c(=O)n(CC)c1=S	6.4	/	i	-4.7	19.5	/	/	/	/	/
CCOc1ccc(-n2c(O)c(/C=C3\C=Nc4ccccc43)c(=O)[nH]c2=O)cc1	-7.6	35.5	i	-0.6	22.9	/	/	/	/	/
CCOc1ccc(N2C(=O)/C(=C/c3ccc(C)o3)C(=O)NC2=S)cc1	20.9	77.3*	i	27.4	32.1*	47.0*	57.4*	24.8	56.5*	33.6
COc1ccc(-n2c(/C=C/c3ccc(O)c(O)c3)nc3ccccc3c2=O)cc1	20.0	120.0*	i	24.5	35.9*	58.2*	61.5*	71.8*	2.6	52.7*
CCC(c1nnnn1-c1ccc(OC)cc1)N1CCC2(CC1)C(=O)NCN2c1ccccc1 (configuration not stated)	-1.3	-3.7	i	1.1	/	/	/	/	/	/
COc1ccccc1-n1c(O)c(/C=C2\C=Nc3ccccc32)c(=O)[nH]c1=O	1.1	47.8*	i	3.6	28.7*	15.3	22.2*	5.5	1.3	0.1
CC(C)CCn1c(N)c(C(=O)NCc2cccs2)c2nc3ccccc3nc21	6.4	16.7	i	10.2	0.5	/	/	/	/	/
CC(=O)OC1CCC2(C)C(CCC3C4CC(N5CC5)C(C(C)=O)C4(C)CC(=O)C32)C1 (configuration not stated)	2.0	-2.0	i	0.9	/	/	/	/	/	/
COc1ccc(OC)c(-n2c(O)c(/C=C3\C=Nc4ccccc43)c(=O)[nH]c2=O)c1	1.4	20.2	i	4.5	15.0	/	/	/	/	/
O=c1c2ccccc2nc(/C=C/c2ccccc2O)n1-c1ccccc1O	10.8	/	+	26.0	24.6*	36.5*	48.2*	/	/	/	Myeloid diff CP1=i;GFP autofluor=58.9*
CC12Nc3ccccc3C(=O)N1Cc1cnnn1-c1ccccc12 (configuration not stated)	1.5	/	i	-7.3	/	/	/	/	/	/
O=C(N/N=C/c1c(O)n(-c2ccccc2)c(=O)[nH]c1=O)c1ccncc1	7.4	13.8	i	10.8	15.9	/	/	/	/	/
Cn1c(O)c(/C=N/NC(=O)c2ccncc2)c(=O)n(C)c1=S	14.3	96.2*	i	21.8	116.3*	100.7*	110.5*	38.7	-39.4	20.5
COc1cccc(C)c1NC1=NCCO1	1.5	4.4	i	1.6	/	/	/	/	/	/
CC(C)OCCCNC(=O)c1c(N)n(Cc2cccs2)c2nc3ccccc3nc12	3.6	17.9	i	6.8	26.5*	10.3	12.4	/	/	/
CC(C)(C)C(=O)N1Cc2cc(N3CCCCC3)ccc2-n2nncc2C1	3.6	2.9	i	2.8	/	/	/	/	/	/
CSc1ncc(/C=C2/C(=O)NC(=O)N(C3CCCCC3)C2=O)cn1	2.6	7.3	i	6.0	31.5*	31.6*	42.7*	/	/	/
Cc1cccc(N2C(=O)/C(=C/c3ccc(CN(CCC#N)S(C)(=O)=O)o3)C(=O)NC2=S)c1	21.7	41.8*	i	31.2	33.7*	21.5	28.9*	73.0*	46.0*	125.3*
O=C1NC(=S)N(c2ccc(Cl)cc2)C(=O)/C1=C/N1CCN(C(=O)c2ccco2)CC1	16.3	/	i	42.5*	39.4*	29.1*	41.1*	/	/	/	Myeloid diff CP1=i;GFP autofluor=0.4
O=C1C(Br)C2CCC1C2C(=O)O (configuration not stated)	0.8	3.5	i	-2.5	/	/	/	/	/	/
Cc1cc(/C=C2\C(=O)NC(=O)N(c3ccc(Cl)cc3)C2=O)c(C)n1-c1sc2c(c1C#N)CCCC2	5.3	50.4*	i	26.8	45.8*	18.6	27.5*	36.4	-16.3	23.9
CCCNC(=O)c1c(N)n(Cc2ccco2)c2nc3ccccc3nc12	/	/	/	/	15.4	/	/	/	/	/
CCN(CC)c1ccc(N=Cc2c(O)n(-c3cc(OC)ccc3OC)c(=O)[nH]c2=O)cc1	12.9	40.4*	i	20.6	92.8*	76.2*	87.5*	46.5*	-8.6	41.8*
NS(=O)(=O)c1ccc(N=Cc2c(O)n(C3CCCCC3)c(=O)n(C3CCCCC3)c2=O)cc1	6.4	72.3*	i	22.8	44.4*	19.5	25.0*	22.3	-19.6	18.2
SMILES	HNF4A DNA FP	Rpn11 block	Myeloid diff 2	CSN deneddyl inh	TPT1 inh	TPT1 inh confirm	RNase T1 inh	Rpn11 confirm	MMP-2 inh	Thrombin inh	others
CCC(C)N1C(=O)/C(=C\c2ccc(N3CCCCCC3)cc2)C(=O)NC1=S (configuration not stated)	8.0	59.9*	i	23.8	24.9*	37.1*	57.8*	2.7	9.0	0.4
CCCOP(=O)(OCCC)C(NC(=O)c1ccccc1)=C(Cl)Cl	-0.6	-3.1	i	-17.9	-5.1	/	/	/	/	/
O=C1NCN(c2ccccc2)C12CCN(C(c1cccc3ccccc13)c1nnnn1C1CCCC1)CC2 (configuration not stated)	1.0	-6.5	i	7.3	/	/	/	/	/	/
COc1ccc(Cn2c(N)c(C(=O)NCc3ccco3)c3nc4ccccc4nc32)cc1OC	10.6	46.2*	i	57.2*	28.2*	6.7	12.2	-3.5	-37.3	-1.9
O=c1c2ccccc2nc(/C=C/c2ccccc2F)n1-c1ccccc1O	-1.8	-4.4	i	2.8	0.4	/	/	/	/	/
CCOC(=O)c1c(-n2c(C)cc(/C=C3\C(=O)NC(=O)N(C)C3=O)c2C)sc2c1CCCC2	2.2	17.1	i	1.9	17.3	/	/	/	/	/
C=CCn1c(O)c(/C=C2\C=Nc3ccccc32)c(=O)[nH]c1=O	1.3	60.3*	i	7.7	35.5*	13.5	20.6	14.5	-4.8	9.8
CC(C)CNC(=O)c1c(N)n(Cc2ccco2)c2nc3ccccc3nc12	3.5	29.7	i	16.6	28.5*	16.1	23.0*	/	/	/
